Screens (PubChem)
Compounds with a hit are over-represented: about 2.9% of the library has one in this group of screens.
CRFBP-R2 block: antagonists of CRF-binding protein/CRF-R2 receptor complex | AID 588475 | HEK293 CRF-R2/CRF-BP, CRF-induced calcium fluorescence | inhibition, % at 11.8 µM | 0.59% of 350,000 active;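 active = inhibition of the ligand-induced calcium signal above about 50% at the single tested concentration, limit read from the data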
NRP1-CendR mod: NRP-1/CendR interaction modulation; 0.85% of 360,000 active; inhibition, % at 25 µM; O14786; FAM-RPARPAR peptide binding to NRP-1, fluorescence polarization;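 active = inhibition or corrected inhibition above about 18%, plus a signal ratio from 0.5 to 1.5, limit read from the data, passing the limit was not always enough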
Tn6 DDE FP: inhibitors of Tn6 peptide binding to human fibrin DD(E). Fibrin DD(E) TRITC-Tn6 fluorescence polarization displacement. AID 720509. P02675. 0.21% of 370,000 active. inhibition, % at 8.3 µM;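 active = inhibition above a per-campaign cutoff: mean of compounds within control limits plus 3 SD, cut at about 15% in these data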;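 note: 0% = median of all compound wells on the plate and 100% = blocking peptide control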
Tn7 DDE FP: DD(E)-Tn7 binding inhibition, primary FP screen | P02675 | FP displacement of FITC-Tn7 peptide from fibrin DD(E); 0% = median of compound wells per plate | inhibition, % at 8.3 µM | 0.13% of 370,000 active | AID 720508;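 active = inhibition above the mean of compounds falling within the control limits plus 3 SD of them, cut at about 14% in these data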;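 note: 0% = plate median of compound wells and 100% = 10 µM Aha-Tn7 peptide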
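Also added: labelled Tn7 tracer, 0.1 µM; Assay system: human fibrin DD(E) protein; Amount: 2 µM fibrin DD(E); Schedule: 10 min compound pre-incubation, 3 h probe incubation at room temperature; Repeats: one replicate per compound; Read-out basis: percent inhibition; Measured by: fluorescence polarization of the labelled Tn7 tracer.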
proKLK7 act: activates the human kallikrein-7 zymogen | P49862 | activation, % at 7 µM | purified proKLK7, EDANS-DABCYL substrate fluorescence; 100% is mature enzyme control, 0% vehicle | 0.9% of 370,000 active;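 active = activation above the mean of all tested compounds plus 3 SD, computed per campaign excluding outliers beyond control limits, cut at about 13% in these data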
Target sequence (P49862 whole entry, looked up): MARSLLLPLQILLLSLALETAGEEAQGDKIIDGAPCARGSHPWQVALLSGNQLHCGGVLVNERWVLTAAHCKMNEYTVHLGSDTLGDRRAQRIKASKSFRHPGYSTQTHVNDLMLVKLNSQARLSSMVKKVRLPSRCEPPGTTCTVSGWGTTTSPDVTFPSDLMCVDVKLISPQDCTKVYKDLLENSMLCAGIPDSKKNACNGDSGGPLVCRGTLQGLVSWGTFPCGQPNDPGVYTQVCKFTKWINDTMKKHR
CRFR2-BP ag: agonists of human CRF-binding protein/CRF-R2 receptor complex; HEK293 CRF-R2/CRF-BP, calcium dye fluorescence (FLIPR); percent of saturating CRF peptide response; activation, % at 13.2 µM; 0.46% of 350,000 active;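 active = activation of at least 50%, plus an integration ratio under a set limit after plate pattern correction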;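 note: plate controls were neutral control wells without compound for no effect and CRF at EC100 for full effect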
proKLK7 act conf: proKLK7 activation, confirmation. shares compounds with proKLK7 act. purified proKLK7, EDANS-DABCYL substrate fluorescence; scaled: vehicle 0, mature enzyme 100. activation, % at 7 µM. 68% of 3,200 active. AID 686949;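 active = activation, as change over the incubation, above the mean of all tested compounds plus 3 SD, cut at about 13% in these data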
EDANS-DABCYL int: optically interferes with EDANS-DABCYL signal, flagging KLK7 hits | activation, % at 7 µM | EDANS-DABCYL substrate fluorescence interference, no enzyme, 4 h; solvent 0%, active enzyme control 100% | 80% of 3,200 active | shares compounds with proKLK7 act | AID 686952;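 active = activation above the all-compound mean plus 3 SD, ignoring values outside control-based bounds, cut at about 4.8% in these data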;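 note: value is the 4 h activation minus the activation read at time zero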
K7 EDANS ctr: EDANS fluorescence interference in dose response, no enzyme | AID 720493 | shares compounds with proKLK7 act | EDANS-DABCYL peptide fluorescence interference | EC50, µM | 20% of 250 active;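 active = compounds that raise the fluorescence signal in this interference counterscreen, with EC50 at or below 10 µM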;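 note: intact quenched peptide substrate alone read at 355 nm excitation and 520 nm emission; signal is fluorescence gain from T0 to T4 after four hours at room temperature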
Numbers without * were called inactive; i = inactive; x = no result given.

SMILES	CRFBP-R2 block	NRP1-CendR mod	Tn6 DDE FP	Tn7 DDE FP	proKLK7 act	CRFR2-BP ag	proKLK7 act conf	EDANS-DABCYL int	others
CCc1cc(=O)oc2cc(OC(=O)c3ccco3)ccc12	7	-4	-6	1	353*	-1	788*	761*
COc1ccc(C2Nc3ccccc3C(=O)N2NS(=O)(=O)c2ccc(C)cc2)cc1 (stereo not drawn)	11	5	5	5	16*	-1	4	5.6*
CCNC(=S)NNC(=O)c1cc(Br)cs1	-13	4	1	0	13*	1	6	6.5*
CCOC(=O)C(C)Sc1nc(=O)n2cc(C)ccc2n1 (stereo not drawn)	-1	-1	-1	-2	0	-1	x	x
C[C@H](O)[C@@H]1C(=O)N2CCc3c([nH]c4c(-c5ccc6c(c5)OCO6)cccc34)[C@@H]2C[C@@H]1N(C)C(=O)c1ccccc1F	x	x	-2	-15	1	x	x	x
Cc1cccc(-n2c(O)c(C=Nc3ccc(O)cc3)c3ccccc3c2=O)n1	-11	-10	0	-5	18*	0	23*	23*
O=C(O)CCc1nn2c3ccccc3nc2n(CCN2CCCCC2)c1=O	-8	13	0	-8	57*	2	15*	13*	K7 EDANS ctr=i
COC(=O)[C@]12C[C@H](CC(=O)NCc3ccc(C)o3)C(=O)N(Cc3ccco3)C1=C[C@H](C(C)(C)C)O[C@@H]2C	x	x	-1	5	0	x	x	x
Cn1c(=O)c2cc(NC(=S)NCc3ccccc3F)ccc2n1C	x	7	6	2	34*	x	10	8.7*
CSc1nc2n(n1)C(c1ccccn1)C1=C(CC(C)(C)CC1=O)N2 (stereo not drawn)	-2	10	-4	0	-4	2	x	x
CC(=O)N1CCC2(CC1)CC(=O)c1cc(OCC(=O)N3CCCC3)ccc1O2	2	8	1	0	40*	2	53*	55*
Cc1cc(N2CCN(CC(C)(C)O)C[C@H]2C)ccc1N1CCN(CC(C)(C)O)[C@H](C)C1	x	x	-4	5	1	x	x	x
O=C(C[C@H]1C[C@H](C(=O)N2CCCCC2)[C@@]2(CCc3ccccc3)c3[nH]c4cc(-c5ccco5)ccc4c3CCN2C1=O)NCCN1CCOCC1	1	-58	-4	-5	22*	3	17*	5.7*	K7 EDANS ctr=8.6*
Nc1nc2nccc(-c3ccco3)n2n1	10	14	3	1	17*	-1	15*	27*
CCOc1ccc(N(CC(=O)Nc2ccc(OC)cc2)S(=O)(=O)c2c(C)noc2C)cc1	-4	-4	3	5	0	2	x	x
O=C(c1cc2c(=O)n3ccccc3nc2s1)N1CCN(Cc2ccc3c(c2)OCO3)CC1	-1	-3	4	-5	-4	-5	x	x
N=c1c(C(=O)NCCc2ccccc2)cc2c(=O)n3ccccc3nc2n1CC1CCCO1 (stereo not drawn)	-7	-7	4	-3	99*	1	9	7.7*
Cc1cccc(-c2cccc3c4c([nH]c23)[C@@H]2C[C@H](N(C)C(=O)c3ccco3)[C@H]([C@H](C)O)CN2CC4)c1	x	x	5	-5	-1	x	x	x
Cc1ccc(NC(=O)C2=CC(c3cccs3)=NS(=O)(=O)N2C)cc1	-16	0	8	2	18*	2	22*	13*	K7 EDANS ctr=i
Cc1ccc(Cl)cc1N1CCN(C(=O)CN(C2CCCCC2)S(C)(=O)=O)CC1	8	6	-5	-3	0	0	x	x
COc1cc(NC(=O)COc2ccccc2Cl)ccc1NC(=O)c1cccs1	16	-12	-8	5	63*	-1	15*	8.8*	K7 EDANS ctr=8.6*
CC(Oc1ccc(Cl)cc1Cl)C(=O)Nc1ccncc1 (stereo not drawn)	-8	-4	0	-7	0	1	x	x
CCCCC1C2C(=O)N(c3ccc(C)cc3)C(=O)C2ON1c1ccccc1 (stereo not drawn)	-23	1	1	7	15*	4	36*	34*
